Reference: ChEMBL document CHEMBL1129589, “Anti-inflammatory 17beta-thioalkyl-16alpha,17alpha-ketal and -acetal androstanes: a new class of airway selective steroids for the treatment of asthma” (J Med Chem, 1996)

What was measured:
[1] = system: Rattus norvegicus; assay: Selectivity ratio of Topical vs Systemic routes of administration.; format: functional
Procedure, shortened: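 Male Sprague-Dawley rats (about 350 g, six per group) received the steroid intratracheally under halothane. It was suspended in 1% carboxymethyl cellulose/0.2% Tween 80 and given at 0 h with saline and at 24 h with Sephadex G200 (final 5 mg/mL). At 48 h, lungs and thymus were weighed. The ratio compares doses giving 30% reduction of lung edema and of thymus weight in the same animals.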

[2] = system: H35; assay: Induction of tyrosine aminotransferase activity in cultured rat liver H4IIE cells.; format: functional; conditions: read-out: ED50 (the source's name)
Procedure, shortened: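 Confluent H4IIE rat hepatoma cells (4-day culture) incubated overnight with steroid at 0-100 nM, in triplicate wells. Lysate equilibrated at 37 °C with α-ketoglutarate and pyridoxal phosphate in phosphate buffer, pH 7.3.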

[3] = system: Rattus norvegicus; assay: In vivo inhibition of Rat lung edema following i.t. administration.; format: functional; conditions: inhaled or nasal
[4] = system: Rattus norvegicus; assay: In vivo suppression of thymus weight by 30% following i.t. administration.; format: functional; conditions: inhaled or nasal
Procedure, shortened: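 Male Sprague-Dawley rats (~350 g, six per group) dosed intratracheally under halothane anesthesia at 0 and 24 h. Vehicle: 1% carboxymethyl cellulose/0.2% Tween 80 suspension, sonicated. First dose given with saline, second with Sephadex G200 (final 5 mg/mL). Rats killed at 48 h; lungs and thymus weighed. Doses reducing Sephadex-induced edema and thymus weight by 30% calculated.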

[5] = biological target: T1, Glucocorticoid receptor (Rattus norvegicus, UniProt P06536); assay: Steroid binding against the rat thymus glucocorticoid receptor
T1 sequence (P06536 whole entry): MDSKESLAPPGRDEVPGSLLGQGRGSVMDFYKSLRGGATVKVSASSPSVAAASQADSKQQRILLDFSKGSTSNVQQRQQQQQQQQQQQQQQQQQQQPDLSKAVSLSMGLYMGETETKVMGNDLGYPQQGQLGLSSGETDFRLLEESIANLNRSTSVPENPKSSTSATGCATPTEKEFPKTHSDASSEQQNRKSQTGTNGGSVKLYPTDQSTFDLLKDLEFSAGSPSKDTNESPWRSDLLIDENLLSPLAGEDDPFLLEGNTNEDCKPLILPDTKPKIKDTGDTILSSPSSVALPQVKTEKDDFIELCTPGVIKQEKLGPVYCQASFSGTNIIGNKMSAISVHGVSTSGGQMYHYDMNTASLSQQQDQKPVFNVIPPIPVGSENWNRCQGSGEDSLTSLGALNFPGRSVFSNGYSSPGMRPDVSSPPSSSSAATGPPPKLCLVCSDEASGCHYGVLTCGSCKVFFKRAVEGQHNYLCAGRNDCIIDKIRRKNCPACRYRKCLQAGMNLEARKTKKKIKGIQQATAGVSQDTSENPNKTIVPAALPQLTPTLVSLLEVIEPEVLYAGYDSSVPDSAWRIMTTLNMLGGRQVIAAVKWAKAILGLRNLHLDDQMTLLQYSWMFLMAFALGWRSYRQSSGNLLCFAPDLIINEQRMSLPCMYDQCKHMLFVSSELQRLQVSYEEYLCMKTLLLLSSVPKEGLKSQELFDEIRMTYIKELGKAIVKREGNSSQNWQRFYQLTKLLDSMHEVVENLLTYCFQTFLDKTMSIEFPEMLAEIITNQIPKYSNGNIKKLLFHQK

[6] = system: Rattus norvegicus; assay: Selectivity ratio of Topical vs Systemic routes of administration; format: functional
Procedure, shortened: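 Male Sprague-Dawley rats (about 350 g, six per group) were dosed intratracheally under halothane at 0 and 24 h, as a sonicated suspension in 1% carboxymethyl cellulose/0.2% Tween 80. The first dose was given with saline, the second with Sephadex G200 (final 5 mg/mL). Lungs and thymus were weighed at 48 h. The ratio compares doses reducing edema and thymus weight by 30%, both measured in the same animals.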

Compound | Selectivity [1] | EC50 [2] [nM] | ED50 [3] [mg/kg] | ED50 [4] [mg/kg] | IC50 [5] [nM] | Selectivity [6]
CCC[C@@H]1O[C@@H]2CC3C4CCC5=CC(=O)C=C[C@]5(C)[C@@]4(F)[C@@H](O)C[C@]3(C)[C@]2(SCC)O1 (stereo partly drawn) | >0.43 | 1.5 | > 3 | 7 | 3.3 | 
CCC[C@@H]1O[C@@H]2CC3C4C[C@H](F)C5=CC(=O)C=C[C@]5(C)[C@@]4(F)[C@@H](O)C[C@]3(C)[C@]2(SCF)O1 (stereo partly drawn) | 0.065 | 0.3 | 0.3 | 4.6 | 2.2 | 
CS[C@@]12OC(C)(C)O[C@@H]1CC1C3C[C@H](F)C4=CC(=O)C=C[C@]4(C)[C@@]3(F)[C@@H](O)C[C@@]12C (stereo partly drawn) | 0.4 | 0.2 | 1.3 | 3.2 | 2.2 | 
CCC[C@@H]1O[C@@H]2CC3C4CCC5=CC(=O)C=C[C@]5(C)[C@@]4(F)[C@@H](O)C[C@]3(C)[C@]2(Sc2ccccn2)O1 (stereo partly drawn) |  | > 100 | > 3 | > 3 | 12 | 
CCC[C@@H]1O[C@@H]2CC3C4CCC5=CC(=O)C=C[C@]5(C)[C@@]4(F)[C@@H](O)C[C@]3(C)[C@]2(SC(C)C)O1 (stereo partly drawn) |  | 7 | > 3 | > 3 | 5.5 | 
CCS[C@]1(SC)CC[C@H]2[C@@H]3CCC4=CC(=O)C=C[C@]4(C)[C@@]3(F)[C@@H](O)C[C@@]21C | 1.91 | 2 | 2.1 | 1.1 | 2.3 | 
CC1(C)O[C@@H]2C[C@H]3[C@@H]4C[C@H](F)C5=CC(=O)C=C[C@]5(C)[C@@]4(F)[C@@H](O)C[C@]3(C)[C@]2(SCF)O1 | 0.037 | 1 | 0.07 | 1.9 | 4.3 | 
CC=C[C@@H]1O[C@@H]2C[C@H]3[C@@H]4CCC5=CC(=O)C=C[C@]5(C)[C@@]4(F)[C@@H](O)C[C@]3(C)[C@]2(SC)O1 | >2.73 | 1.1 | > 3 | 1.1 | 1.8 | 
CC1(C)O[C@@H]2C[C@H]3[C@@H]4CCC5=CC(=O)C=C[C@]5(C)[C@@]4(F)[C@@H](O)C[C@]3(C)[C@]2(S(C)(=O)=O)O1 | 1.57 | 13 | 2.2 | 1.4 | 5.3 | 
CCC[C@@H]1O[C@@H]2CC3C4C[C@H](F)C5=CC(=O)C=C[C@]5(C)[C@@]4(F)[C@@H](O)C[C@]3(C)[C@]2(SC)O1 (stereo partly drawn) | 0.2 | 0.4 | 0.11 | 0.54 | 2.4 | 
CCC[C@@H]1O[C@@H]2CC3C4CCC5=CC(=O)C=C[C@]5(C)[C@@]4(F)[C@@H](O)C[C@]3(C)[C@]2(SC)O1 (stereo partly drawn) | >0.56 | 1.7 | > 1 | 1.8 | 1.7 | 
CCC[C@@H]1O[C@@H]2CC3C4CCC5=CC(=O)C=C[C@]5(C)[C@@]4(F)[C@@H](O)C[C@]3(C)[C@]2(SCF)O1 (stereo partly drawn) | >0.75 | 1.2 | > 3 | 4 | 3.3 | 
CCC[C@@H]1O[C@@H]2CC3C4C[C@H](F)C5=CC(=O)CC[C@]5(C)[C@@]4(F)[C@@H](O)C[C@]3(C)[C@]2(SC)O1 (stereo partly drawn) | 0.06 | 0.3 | 0.06 | 1 | 2.2 | 
CCC[C@@H]1O[C@@H]2CC3C4CCC5=CC(=O)CC[C@]5(C)[C@@]4(F)[C@@H](O)C[C@]3(C)[C@]2(SC)O1 (stereo partly drawn) |  | 0.7 | 3.6 | 5.2 |  | 
CS[C@@]12OC(C)(C)O[C@@H]1CC1C3CCC4=CC(=O)C=C[C@]4(C)[C@@]3(F)[C@@H](O)C[C@@]12C (stereo partly drawn) | 0.33 | 0.2 | 0.3 | 0.9 | 1.6 | 
CC1(C)O[C@@H]2CC3C4CCC5=CC(=O)C=C[C@]5(C)[C@@]4(F)[C@@H](O)C[C@]3(C)[C@]2(Sc2ccccn2)O1 (stereo partly drawn) |  | 50 | > 3 | > 3 | 22 | 
CCC[C@@H]1O[C@@H]2CC3C4CCC5=CC(=O)C=C[C@]5(C)[C@@]4(F)[C@@H](O)C[C@]3(C)[C@]2([S+](C)[O-])O1 (stereo partly drawn) |  | 23 | > 3 | 3 | 3.2 | >1
CCC(=O)O[C@]1(C(=O)SCF)C(C)C[C@H]2[C@@H]3C[C@H](F)C4=CC(=O)C=C[C@]4(C)[C@@]3(F)[C@@H](O)C[C@@]21C (single isomer, unassigned) [FLUTICASONE PROPIONATE] |  | 0.1 | 0.05 | 0.47 |  | 
CCCC1O[C@@H]2C[C@H]3[C@@H]4CCC5=CC(=O)C=C[C@]5(C)[C@H]4[C@@H](O)C[C@]3(C)[C@]2(C(=O)CO)O1 (stereo partly drawn) [BUDESONIDE] | 0.4 | 0.2 | 0.39 | 0.96 | 2.9 | 
